The results in this text go back to ChEMBL document CHEMBL4428128, “Design, synthesis, crystal structure, biological evaluation and molecular docking studies of carbazole-arylpiperazine derivatives” (Bioorg Med Chem, 2016).

Assay [1] has as its target T1, Alpha-1D adrenergic receptor (Rattus norvegicus, UniProt P23944).
T1 sequence (P23944 whole entry): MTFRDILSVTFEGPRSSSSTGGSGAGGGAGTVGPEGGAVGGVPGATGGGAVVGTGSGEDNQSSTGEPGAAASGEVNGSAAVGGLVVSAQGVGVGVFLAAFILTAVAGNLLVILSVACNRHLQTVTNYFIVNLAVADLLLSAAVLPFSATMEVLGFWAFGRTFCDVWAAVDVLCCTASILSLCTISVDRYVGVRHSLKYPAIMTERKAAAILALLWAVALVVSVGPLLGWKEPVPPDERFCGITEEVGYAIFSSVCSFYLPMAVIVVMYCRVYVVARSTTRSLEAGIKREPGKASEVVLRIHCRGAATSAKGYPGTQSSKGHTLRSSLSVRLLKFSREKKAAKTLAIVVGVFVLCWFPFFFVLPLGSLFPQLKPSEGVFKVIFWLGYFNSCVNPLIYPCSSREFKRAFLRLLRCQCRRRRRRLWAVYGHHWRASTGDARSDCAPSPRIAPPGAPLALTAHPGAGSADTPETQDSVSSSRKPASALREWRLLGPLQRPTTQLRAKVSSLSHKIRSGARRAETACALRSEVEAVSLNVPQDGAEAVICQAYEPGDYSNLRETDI
Briefly: Antagonistic activity at alpha1D adrenoceptor in Sprague-Dawley rat thoracic aorta assessed as inhibition of noradrenaline-induced contractions after 0.5 hrs in presence of alpha2/beta adrenoceptor blocker yohimbine, propranolol by Schild plot analysis. Conditions: read-out: pA2 (converted). In a few lines:
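Isolated tissue rings (aorta rings about 4 mm) held in Krebs–Henseleit buffer (pH 7.4, 37 °C, O2/CO2 19:1), equilibrated 1.5 h under optimal tension, primed three times with noradrenaline, then washed. Antagonist preincubated 0.5 h. Noradrenaline concentration–response curves run 1 h apart, without and with antagonist, in continuous yohimbine and propranolol. Responses expressed as % of pre-incubation NA Emax.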

The species entered for assay [2] is Rattus norvegicus. Briefly: Selectivity ratio of antilog of change in pA2 for alpha1D adrenoceptor in Sprague-Dawley rat thoracic aorta to antilog of change in pA2 for alpha1B adrenoceptor in Sprague-Dawley rat spleen.
The species entered for assay [3] is Rattus norvegicus. Briefly: Selectivity ratio of antilog of change in pA2 for alpha1D adrenoceptor in Sprague-Dawley rat thoracic aorta to antilog of change in pA2 for alpha1A adrenoceptor in Sprague-Dawley rat vas deferens.
The target of assay [4] is T2, Alpha-1A adrenergic receptor (Rattus norvegicus, UniProt P43140).
T2 sequence (P43140 whole entry): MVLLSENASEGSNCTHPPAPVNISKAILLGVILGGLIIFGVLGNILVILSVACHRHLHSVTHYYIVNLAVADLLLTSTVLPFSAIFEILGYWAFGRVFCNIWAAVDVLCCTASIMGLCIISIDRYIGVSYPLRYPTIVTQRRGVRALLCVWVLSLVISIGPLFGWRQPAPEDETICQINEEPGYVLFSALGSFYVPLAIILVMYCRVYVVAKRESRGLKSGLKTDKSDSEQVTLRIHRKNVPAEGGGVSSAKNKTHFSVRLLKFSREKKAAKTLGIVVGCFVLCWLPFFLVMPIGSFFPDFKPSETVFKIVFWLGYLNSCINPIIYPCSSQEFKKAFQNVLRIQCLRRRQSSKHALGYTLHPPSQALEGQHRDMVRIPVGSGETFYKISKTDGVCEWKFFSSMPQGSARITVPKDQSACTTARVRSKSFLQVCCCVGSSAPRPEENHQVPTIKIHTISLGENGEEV
The experiment in a line: Antagonistic activity at alpha1A adrenoceptor in Sprague-Dawley rat vas deferens assessed as inhibition of noradrenaline-induced contractions after 0.5 hrs in presence of alpha2/beta adrenoceptor blocker yohimbine, propranolol by Schild plot analysis. The following applies: read-out: pA2 (converted).

The species named for assay [5] is Rattus norvegicus. Briefly: Selectivity ratio of antilog of change in pA2 for alpha1A adrenoceptor in Sprague-Dawley rat vas deferens to antilog of change in pA2 for alpha1B adrenoceptor in Sprague-Dawley rat spleen.
For assay [6], the target named is T3, Alpha-1B adrenergic receptor (Rattus norvegicus, UniProt P15823).
T3 sequence (P15823 whole entry): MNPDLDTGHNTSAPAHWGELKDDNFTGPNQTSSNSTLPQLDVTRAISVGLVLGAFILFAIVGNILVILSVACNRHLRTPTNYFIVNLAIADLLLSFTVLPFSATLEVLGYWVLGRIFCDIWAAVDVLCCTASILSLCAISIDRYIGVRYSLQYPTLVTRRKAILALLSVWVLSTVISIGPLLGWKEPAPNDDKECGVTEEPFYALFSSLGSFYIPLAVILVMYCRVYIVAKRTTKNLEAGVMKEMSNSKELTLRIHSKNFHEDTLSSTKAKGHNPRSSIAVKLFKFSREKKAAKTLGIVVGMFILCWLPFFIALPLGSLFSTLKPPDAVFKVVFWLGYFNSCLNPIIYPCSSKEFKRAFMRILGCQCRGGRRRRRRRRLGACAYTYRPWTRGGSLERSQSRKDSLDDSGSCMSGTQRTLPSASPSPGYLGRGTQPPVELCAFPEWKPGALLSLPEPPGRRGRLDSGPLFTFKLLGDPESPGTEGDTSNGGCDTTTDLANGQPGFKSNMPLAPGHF
The experiment in a line: Antagonistic activity at alpha1B adrenoceptor in Sprague-Dawley rat spleen assessed as inhibition of noradrenaline-induced contractions after 0.5 hrs in presence of alpha2/beta adrenoceptor blocker yohimbine, propranolol by Schild plot analysis. The format is tissue-based. The following applies: read-out: pA2 (converted).

As to `COc1ccc(N2CCN(CC(O)COc3cccc4[nH]c5ccccc5c34)CC2)cc1` (configuration not stated), the Kb was 87.1 nM in assay [1], 1860 nM in assay [4] and 6920 nM in assay [6]. Also, the Selectivity ratio in assay [2] came out at 79.4; in assay [3] it was 21.4; in assay [5], 3.7.

As to `COc1ccc(OC)c(N2CCN(CC(O)COc3cccc4[nH]c5ccccc5c34)CC2)c1` (configuration not stated), the Kb in assay [1] is 141 nM; in assay [4], 437 nM; in assay [6] it was 74.1 nM. For the same compound, the values for the Selectivity ratio in assay [2], in assay [3] and in assay [5] were 0.5, 3.1 and 0.2, respectively.
